pKi: −log10 of the molar value.
Key:
[1] = biological target: T1, 5-hydroxytryptamine receptor 1A (Homo sapiens, UniProt P08908); assay: Displacement of [3H]-8-OH-DPAT from recombinant human 5HT1A receptor expressed in CHO cell membranes measured after 60 mins by microbeta scintillation counting analysis
T1 sequence (P08908 whole entry): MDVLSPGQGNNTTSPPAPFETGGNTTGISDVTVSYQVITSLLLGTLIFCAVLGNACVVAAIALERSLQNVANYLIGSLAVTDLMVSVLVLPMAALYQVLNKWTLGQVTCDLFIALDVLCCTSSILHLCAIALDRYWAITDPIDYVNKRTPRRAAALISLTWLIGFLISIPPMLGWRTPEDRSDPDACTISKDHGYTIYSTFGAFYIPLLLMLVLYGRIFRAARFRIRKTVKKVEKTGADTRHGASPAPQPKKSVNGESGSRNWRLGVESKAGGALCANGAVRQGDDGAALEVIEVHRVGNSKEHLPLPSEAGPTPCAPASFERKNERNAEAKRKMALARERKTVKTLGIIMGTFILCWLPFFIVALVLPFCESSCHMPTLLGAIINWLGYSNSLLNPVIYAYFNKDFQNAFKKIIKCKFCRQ

[2] = biological target: Sodium-dependent serotonin transporter (Rattus norvegicus, UniProt P31652); assay: Displacement of [3H]-citalopram from SERT in rat cortex tissue measured after 60 mins by microbeta scintillation counting analysis
Sequence of Sodium-dependent serotonin transporter (P31652 whole entry): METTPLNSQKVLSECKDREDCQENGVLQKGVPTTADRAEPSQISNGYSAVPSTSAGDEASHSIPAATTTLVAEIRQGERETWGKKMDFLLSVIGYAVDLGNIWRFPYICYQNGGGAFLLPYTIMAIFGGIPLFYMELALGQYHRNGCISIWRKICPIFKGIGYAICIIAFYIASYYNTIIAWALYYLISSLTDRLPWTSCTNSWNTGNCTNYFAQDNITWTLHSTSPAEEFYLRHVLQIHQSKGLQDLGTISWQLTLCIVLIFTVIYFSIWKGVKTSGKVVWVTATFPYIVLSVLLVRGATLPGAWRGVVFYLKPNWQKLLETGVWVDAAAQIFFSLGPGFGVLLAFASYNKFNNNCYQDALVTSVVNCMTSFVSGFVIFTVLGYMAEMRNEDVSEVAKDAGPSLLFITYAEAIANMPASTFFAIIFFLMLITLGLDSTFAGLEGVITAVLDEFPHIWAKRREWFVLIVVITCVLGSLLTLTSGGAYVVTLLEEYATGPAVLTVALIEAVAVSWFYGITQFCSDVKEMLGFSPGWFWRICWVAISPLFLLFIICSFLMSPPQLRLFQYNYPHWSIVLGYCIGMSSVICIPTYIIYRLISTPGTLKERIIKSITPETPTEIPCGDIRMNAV
How it was run: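 Rat cortex tissue suspension with 1.0 nM [3H]-citalopram in 50 mM Tris pH 7.7, 150 mM NaCl, 5 mM KCl. Incubated 60 min at 24 °C, in duplicate. GF/B filtration, scintillation counting. One-site fit, Ki via Cheng–Prusoff with in-house Kd.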

[3] = biological target: 5-hydroxytryptamine receptor 2A (Homo sapiens, UniProt P28223); assay: Displacement of [3H]-ketanserin from recombinant human 5HT2A receptor expressed in HEK293 cells measured after 1.5 hrs by microbeta scintillation counting analysis; format: cell-based
Sequence of 5-hydroxytryptamine receptor 2A (P28223 whole entry): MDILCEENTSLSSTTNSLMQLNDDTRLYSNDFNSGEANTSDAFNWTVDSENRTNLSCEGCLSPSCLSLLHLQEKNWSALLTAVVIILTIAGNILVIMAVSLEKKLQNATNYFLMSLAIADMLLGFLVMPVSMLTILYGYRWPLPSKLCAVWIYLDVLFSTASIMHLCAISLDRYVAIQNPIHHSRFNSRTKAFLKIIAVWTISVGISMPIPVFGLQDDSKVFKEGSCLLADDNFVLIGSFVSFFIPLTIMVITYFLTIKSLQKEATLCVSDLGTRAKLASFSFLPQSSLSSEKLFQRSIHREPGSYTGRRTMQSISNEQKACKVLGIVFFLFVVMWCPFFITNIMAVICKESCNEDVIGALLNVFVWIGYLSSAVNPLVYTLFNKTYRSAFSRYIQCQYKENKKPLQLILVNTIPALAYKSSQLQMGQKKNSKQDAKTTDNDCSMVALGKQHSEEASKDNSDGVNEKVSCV

[4] = biological target: 5-hydroxytryptamine receptor 6 (Homo sapiens, UniProt P50406); assay: Displacement of [3H]-LSD from recombinant human 5HT6 receptor expressed in HEK293 cells measured after 1 hr by microbeta scintillation counting analysis; format: cell-based
Sequence of 5-hydroxytryptamine receptor 6 (P50406 whole entry): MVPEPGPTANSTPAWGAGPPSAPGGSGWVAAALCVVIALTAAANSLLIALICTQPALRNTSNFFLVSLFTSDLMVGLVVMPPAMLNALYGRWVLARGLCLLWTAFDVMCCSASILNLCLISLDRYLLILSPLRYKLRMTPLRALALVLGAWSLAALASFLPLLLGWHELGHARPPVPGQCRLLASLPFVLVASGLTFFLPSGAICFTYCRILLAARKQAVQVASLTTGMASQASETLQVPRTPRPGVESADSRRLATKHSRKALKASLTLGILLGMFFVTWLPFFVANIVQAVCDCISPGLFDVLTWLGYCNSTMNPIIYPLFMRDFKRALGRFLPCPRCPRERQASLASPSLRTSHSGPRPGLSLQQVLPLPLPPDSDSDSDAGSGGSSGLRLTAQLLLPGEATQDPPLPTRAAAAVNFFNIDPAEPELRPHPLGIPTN

[5] = biological target: 5-hydroxytryptamine receptor 7 (Homo sapiens, UniProt P34969); assay: Displacement of [3H]-5-CT from recombinant human 5HT7 receptor expressed in HEK293 cells measured after 1 hr by microbeta scintillation counting analysis; format: cell-based
Sequence of 5-hydroxytryptamine receptor 7 (P34969 whole entry): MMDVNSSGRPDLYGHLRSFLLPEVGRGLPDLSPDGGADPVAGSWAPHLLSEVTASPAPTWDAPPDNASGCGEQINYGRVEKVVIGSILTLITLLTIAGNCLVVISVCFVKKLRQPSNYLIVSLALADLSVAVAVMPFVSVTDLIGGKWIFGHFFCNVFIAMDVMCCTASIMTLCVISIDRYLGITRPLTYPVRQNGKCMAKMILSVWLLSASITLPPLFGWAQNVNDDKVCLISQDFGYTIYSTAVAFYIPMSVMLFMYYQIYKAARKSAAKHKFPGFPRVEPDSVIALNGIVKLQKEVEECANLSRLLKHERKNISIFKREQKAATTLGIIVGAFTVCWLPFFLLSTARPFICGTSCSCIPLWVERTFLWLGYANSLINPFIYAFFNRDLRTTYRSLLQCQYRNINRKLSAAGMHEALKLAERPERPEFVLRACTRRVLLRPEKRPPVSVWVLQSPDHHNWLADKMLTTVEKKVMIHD

D(2) dopamine receptor = D(2) dopamine receptor (Homo sapiens, UniProt P14416); assay: Displacement of [3H]-raclopride from recombinant human D2 receptor expressed in HEK293 cells measured after 1 hr by microbeta scintillation counting analysis; format: cell-based
Sequence of D(2) dopamine receptor (P14416 whole entry): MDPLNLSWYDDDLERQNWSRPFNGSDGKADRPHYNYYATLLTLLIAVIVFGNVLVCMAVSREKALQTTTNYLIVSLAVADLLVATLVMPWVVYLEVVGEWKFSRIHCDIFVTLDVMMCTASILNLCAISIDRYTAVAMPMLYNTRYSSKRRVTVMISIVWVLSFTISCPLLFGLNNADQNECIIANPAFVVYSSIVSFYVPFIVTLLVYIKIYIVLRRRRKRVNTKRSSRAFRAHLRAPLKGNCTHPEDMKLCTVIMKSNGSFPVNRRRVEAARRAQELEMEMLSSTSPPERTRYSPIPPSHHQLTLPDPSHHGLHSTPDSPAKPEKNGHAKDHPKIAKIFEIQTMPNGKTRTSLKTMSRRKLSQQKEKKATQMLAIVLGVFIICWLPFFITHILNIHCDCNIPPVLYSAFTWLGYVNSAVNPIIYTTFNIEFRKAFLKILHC

Mus musculus [6] = assay: Induction of hypothermia in CD-1 mouse assessed as change in body temperature at 5 mg/kg, ip measured after 30 mins by thermometric method; format: functional, organism-based
How it was run: (§1)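 Male CD-1 mice (23–40 g), 6–8 per dose, given compound ip in 10% aqueous DMSO (10 mL/kg). Rectal temperature was read by thermometer 30, 60, 90 and 120 min after dosing. Results are expressed as change from basal temperature at experiment start. Analysis by Dunnett's test.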

Mus musculus [7] = assay: Induction of hypothermia in CD-1 mouse assessed as change in body temperature at 20 mg/kg, ip measured after 30 mins by thermometric method; format: functional, organism-based; how it was run: as §1
Mus musculus [8] = assay: Induction of hypothermia in CD-1 mouse assessed as change in body temperature at 15 mg/kg, ip measured after 30 mins by thermometric method (Rvb <= 0.4 deg C); format: functional, organism-based; how it was run: as §1
Mus musculus [9] = assay: Induction of hypothermia in CD-1 mouse assessed as change in body temperature at 17.5 mg/kg, ip measured after 30 mins by thermometric method (Rvb <= 0.4 deg C); format: functional, organism-based; how it was run: as §1
Mus musculus [10] = assay: Induction of hypothermia in CD-1 mouse assessed as change in body temperature at 5 mg/kg, ip measured after 60 mins by thermometric method; format: functional, organism-based; how it was run: as §1
Mus musculus [11] = assay: Induction of hypothermia in CD-1 mouse assessed as change in body temperature at 20 mg/kg, ip measured after 60 mins by thermometric method; format: functional, organism-based; how it was run: as §1
Mus musculus [12] = assay: Induction of hypothermia in CD-1 mouse assessed as change in body temperature at 15 mg/kg, ip measured after 60 mins by thermometric method (reference value: 0.1 deg C); format: functional, organism-based; how it was run: as §1
Mus musculus [13] = assay: Induction of hypothermia in CD-1 mouse assessed as change in body temperature at 17.5 mg/kg, ip measured after 60 mins by thermometric method (reference value: 0.1 deg C); format: functional, organism-based; how it was run: as §1
Mus musculus [14] = assay: Induction of hypothermia in CD-1 mouse assessed as change in body temperature at 5 mg/kg, ip measured after 90 mins by thermometric method; format: functional, organism-based; how it was run: as §1
Mus musculus [15] = assay: Induction of hypothermia in CD-1 mouse assessed as change in body temperature at 20 mg/kg, ip measured after 90 mins by thermometric method; format: functional, organism-based; how it was run: as §1
Mus musculus [16] = assay: Induction of hypothermia in CD-1 mouse assessed as change in body temperature at 15 mg/kg, ip measured after 90 mins by thermometric method (reference value: -0.1 to 0.1 deg C); format: functional, organism-based; how it was run: as §1
Mus musculus [17] = assay: Induction of hypothermia in CD-1 mouse assessed as change in body temperature at 17.5 mg/kg, ip measured after 90 mins by thermometric method (reference value: -0.1 to 0.1 deg C); format: functional, organism-based; how it was run: as §1
Mus musculus [18] = assay: Induction of hypothermia in CD-1 mouse assessed as change in body temperature at 5 mg/kg, ip measured after 120 mins by thermometric method; format: functional, organism-based; how it was run: as §1
Mus musculus [19] = assay: Induction of hypothermia in CD-1 mouse assessed as change in body temperature at 20 mg/kg, ip measured after 120 mins by thermometric method; format: functional, organism-based; how it was run: as §1
Mus musculus [20] = assay: Induction of hypothermia in CD-1 mouse assessed as change in body temperature at 15 mg/kg, ip measured after 120 mins by thermometric method (reference value: -0.1 to 0.1 deg C); format: functional, organism-based; how it was run: as §1
Mus musculus [21] = assay: Induction of hypothermia in CD-1 mouse assessed as change in body temperature at 17.5 mg/kg, ip measured after 120 mins by thermometric method (reference value: -0.1 to 0.1 deg C); format: functional, organism-based; how it was run: as §1
[22] = Half life in human liver microsomes at 1 uM by LC-MS analysis; format: ADME, Microsome
How it was run: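 Compound at 1 μM incubated at 37 °C with 1 mg/mL pooled human liver microsomes and 100 μM NADPH in 0.1 M potassium phosphate pH 7.4, after 5-min preincubation. Samples taken at 0, 5, 10, 15, 30 min and quenched in ice-cold acetonitrile with buspirone internal standard. No-NADPH controls were run. Parent measured by LC-ESI(+)-MS of [M+H+]; half-life reported.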

COc1ccc(-c2c(=O)n(CCCCN3CCCC(c4c[nH]c5ccc(OC)cc45)C3)c(=O)n3ccccc23)cc1 (stereo not drawn)
pKi [1]: 7.21 | pKi [2]: 7.07 | pKi [3]: 6.50 | pKi [4]: 6.16 | pKi [5]: 6.02 | pKi (D(2) dopamine receptor): 4.95 | deltaT (Mus musculus [6]): -0.2 °C | deltaT (Mus musculus [7]): -2.4 °C | deltaT (Mus musculus [8]): -0.5 °C | deltaT (Mus musculus [9]): -0.6 °C | deltaT (Mus musculus [10]): 0.2 °C | deltaT (Mus musculus [11]): -1 °C | deltaT (Mus musculus [12]): 0.2 °C | deltaT (Mus musculus [13]): -0.2 °C | deltaT (Mus musculus [14]): 0.2 °C | deltaT (Mus musculus [15]): 0.1 °C | deltaT (Mus musculus [16]): 0.3 °C | deltaT (Mus musculus [17]): -0.1 °C | deltaT (Mus musculus [18]): -0.2 °C | deltaT (Mus musculus [19]): 0 °C | deltaT (Mus musculus [20]): 0.2 °C | deltaT (Mus musculus [21]): 0.1 °C | half-life at 1 µM [22]: 3.31 min
